Reference: ChEMBL document CHEMBL3616442, “Unconventional Knoevenagel-type indoles: Synthesis and cell-based studies for the identification of pro-apoptotic agents” (Eur J Med Chem, 2015)

Assays:
Type in all cases: functional
K562 = assay: Growth inhibition of human K562 cells after 48 hrs by sulforhodamine B assay; settings: K562, 48 h
In short: (§1)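 NCI 60-cell-line screen. Compounds tested at five 10-fold dilutions from 10^-4 to 10^-8 M. Cells exposed for the last 48 h of a 72 h incubation, growth estimated by sulforhodamine B protein assay. GI50 is the concentration giving 50% growth inhibition. Values beyond the tested range are expressed as greater or lesser than the extreme concentration.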

[1] = Growth inhibition of human MOLT4 cells after 48 hrs by sulforhodamine B assay; settings: MOLT-4, 48 h; in short: as §1
[2] = Growth inhibition of human RPMI8226 cells after 48 hrs by sulforhodamine B assay; settings: RPMI-8226, 48 h
SR = assay: Growth inhibition of human SR cells after 48 hrs by sulforhodamine B assay
A549 = assay: Growth inhibition of human A549 cells after 48 hrs by sulforhodamine B assay; settings: A549, 48 h; in short: as §1
[3] = Growth inhibition of human EKVX cells after 48 hrs by sulforhodamine B assay; in short: as §1
HOP-62 = assay: Growth inhibition of human HOP62 cells after 48 hrs by sulforhodamine B assay; settings: HOP-62, 48 h; in short: as §1
[4] = Growth inhibition of human HOP92 cells after 48 hrs by sulforhodamine B assay; settings: HOP-92, 48 h; in short: as §1
NCI-H226 = assay: Growth inhibition of human NCI-H226 cells after 48 hrs by sulforhodamine B assay; settings: NCI-H226, 48 h; in short: as §1
NCI-H322M = assay: Growth inhibition of human NCI-H322M cells after 48 hrs by sulforhodamine B assay; in short: as §1
NCI-H460 = assay: Growth inhibition of human NCI-H460 cells after 48 hrs by sulforhodamine B assay; settings: NCI-H460, 48 h; in short: as §1
NCI-H522 = assay: Growth inhibition of human NCI-H522 cells after 48 hrs by sulforhodamine B assay; settings: NCI-H522, 48 h; in short: as §1
[5] = Growth inhibition of human COLO205 cells after 48 hrs by sulforhodamine B assay; settings: COLO 205, 48 h; in short: as §1
[6] = Growth inhibition of human HCC2998 cells after 48 hrs by sulforhodamine B assay; settings: HCC 2998, 48 h; in short: as §1
HT-29 = assay: Growth inhibition of human HT-29 cells after 48 hrs by sulforhodamine B assay; settings: HT-29, 48 h; in short: as §1
SF-268 = assay: Growth inhibition of human SF268 cells after 48 hrs by sulforhodamine B assay; settings: SF-268, 48 h
[7] = Growth inhibition of human SF295 cells after 48 hrs by sulforhodamine B assay; settings: SF-295, 48 h
[8] = Growth inhibition of human SF539 cells after 48 hrs by sulforhodamine B assay; settings: SF-539, 48 h
SNB-19 = assay: Growth inhibition of human SNB19 cells after 48 hrs by sulforhodamine B assay; settings: SNB-19, 48 h
SNB-75 = assay: Growth inhibition of human SNB75 cells after 48 hrs by sulforhodamine B assay; settings: SNB-75, 48 h
[9] = Growth inhibition of human LOXIMVI cells after 48 hrs by sulforhodamine B assay; settings: LOX IMVI; in short: as §1
Malme-3M = assay: Growth inhibition of human MALME-3M cells after 48 hrs by sulforhodamine B assay; in short: as §1
M14 = assay: Growth inhibition of human M14 cells after 48 hrs by sulforhodamine B assay; settings: M14, 48 h; in short: as §1
SK-MEL-2 = assay: Growth inhibition of human SK-MEL-2 cells after 48 hrs by sulforhodamine B assay; settings: SK-MEL-2, 48 h
SK-MEL-28 = assay: Growth inhibition of human SK-MEL-28 cells after 48 hrs by sulforhodamine B assay; settings: SK-MEL-28, 48 h
SK-MEL-5 = assay: Growth inhibition of human SK-MEL-5 cells after 48 hrs by sulforhodamine B assay; settings: SK-MEL-5, 48 h
UACC-257 = assay: Growth inhibition of human UACC257 cells after 48 hrs by sulforhodamine B assay; settings: UACC-257, 48 h
UACC-62 = assay: Growth inhibition of human UACC62 cells after 48 hrs by sulforhodamine B assay; settings: UACC-62, 48 h
IGROV-1 = assay: Growth inhibition of human IGROV1 cells after 48 hrs by sulforhodamine B assay; settings: IGROV-1, 48 h; in short: as §1
OVCAR-3 = assay: Growth inhibition of human OVCAR3 cells after 48 hrs by sulforhodamine B assay; settings: OVCAR-3, 48 h; in short: as §1
OVCAR-5 = assay: Growth inhibition of human OVCAR5 cells after 48 hrs by sulforhodamine B assay; settings: OVCAR-5, 48 h
OVCAR-8 = assay: Growth inhibition of human OVCAR8 cells after 48 hrs by sulforhodamine B assay; settings: OVCAR-8, 48 h
[10] = Growth inhibition of human NCI-ADR-RES cells after 48 hrs by sulforhodamine B assay; in short: as §1
786-0 = assay: Growth inhibition of human 786-0 cells after 48 hrs by sulforhodamine B assay; settings: 786-0, 48 h; in short: as §1
A498 = assay: Growth inhibition of human A498 cells after 48 hrs by sulforhodamine B assay; settings: A498, 48 h; in short: as §1
CAKI-1 = assay: Growth inhibition of human CAKI-1 cells after 48 hrs by sulforhodamine B assay; settings: CAKI-1, 48 h; in short: as §1
[11] = Growth inhibition of human RXF393 cells after 48 hrs by sulforhodamine B assay; settings: RXF 393, 48 h
TK-10 = assay: Growth inhibition of human TK10 cells after 48 hrs by sulforhodamine B assay; settings: TK-10, 48 h
UO-31 = assay: Growth inhibition of human UO31 cells after 48 hrs by sulforhodamine B assay; settings: UO-31, 48 h
PC-3 = assay: Growth inhibition of human PC3 cells after 48 hrs by sulforhodamine B assay; settings: PC-3, 48 h
DU-145 = assay: Growth inhibition of human DU145 cells after 48 hrs by sulforhodamine B assay; settings: DU-145, 48 h; in short: as §1
MCF7 = assay: Growth inhibition of human MCF7 cells after 48 hrs by sulforhodamine B assay; settings: MCF7, 48 h; in short: as §1
[12] = Growth inhibition of human Hs 578T cells after 48 hrs by sulforhodamine B assay; in short: as §1
[13] = Growth inhibition of human BT549 cells after 48 hrs by sulforhodamine B assay; settings: BT-549, 48 h; in short: as §1
T47D = assay: Growth inhibition of human T47D cells after 48 hrs by sulforhodamine B assay
MDA-MB-468 = assay: Growth inhibition of human MDA-MB-468 cells after 48 hrs by sulforhodamine B assay; settings: MDA-MB-468, 48 h; in short: as §1

COc1ccc2[nH]c(-c3ccccc3)c(C=C(C#N)C#N)c2c1
GI50 (K562): 2.1 µM | GI50 [1]: 3.7 µM | GI50 [2]: 2.6 µM | GI50 (SR): 0.865 µM | GI50 (A549): 7 µM | GI50 [3]: 4.1 µM | GI50 (HOP-62): 5.3 µM | GI50 [4]: 2.4 µM | GI50 (NCI-H226): 3.5 µM | GI50 (NCI-H322M): 7.4 µM | GI50 (NCI-H460): 3.6 µM | GI50 (NCI-H522): 4.6 µM | GI50 [5]: 2.1 µM | GI50 [6]: 6.1 µM | GI50 (HT-29): 3.1 µM | GI50 (SF-268): 8.3 µM | GI50 [7]: 4.2 µM | GI50 [8]: 2.9 µM | GI50 (SNB-19): 6 µM | GI50 (SNB-75): 2.8 µM | GI50 [9]: 4.9 µM | GI50 (Malme-3M): 4.4 µM | GI50 (M14): 2.3 µM | GI50 (SK-MEL-2): 5.9 µM | GI50 (SK-MEL-28): 4.4 µM | GI50 (SK-MEL-5): 2.9 µM | GI50 (UACC-257): 30 µM | GI50 (UACC-62): 2.5 µM | GI50 (IGROV-1): 8.4 µM | GI50 (OVCAR-3): 3.1 µM | GI50 (OVCAR-5): 44.2 µM | GI50 (OVCAR-8): 7.7 µM | GI50 [10]: 2.8 µM | GI50 (786-0): 6.6 µM | GI50 (A498): 2 µM | GI50 (CAKI-1): 4.1 µM | GI50 [11]: 9.8 µM | GI50 (TK-10): 5.1 µM | GI50 (UO-31): 6.4 µM | GI50 (PC-3): 5.4 µM | GI50 (DU-145): 6.5 µM | GI50 (MCF7): 2.2 µM | GI50 [12]: 2.4 µM | GI50 [13]: 2.2 µM | GI50 (T47D): 2.3 µM | GI50 (MDA-MB-468): 2.1 µM

COc1ccc2[nH]c(-c3ccccc3)c(/C=C(\C#N)S(=O)(=O)c3ccccc3)c2c1
GI50 (K562): 1.4 µM | GI50 [1]: 4.7 µM | GI50 (SR): 2.2 µM | GI50 (A549): 6 µM | GI50 [3]: 6.9 µM | GI50 (HOP-62): 8.3 µM | GI50 [4]: 6.1 µM | GI50 (NCI-H226): 9.4 µM | GI50 (NCI-H322M): 30.1 µM | GI50 (NCI-H460): 4.6 µM | GI50 (NCI-H522): 4 µM | GI50 [5]: 7.4 µM | GI50 [6]: 18.7 µM | GI50 (HT-29): 3.5 µM | GI50 (SF-268): 13.3 µM | GI50 [7]: 2.8 µM | GI50 [8]: 5.5 µM | GI50 (SNB-19): 13.5 µM | GI50 (SNB-75): 5.9 µM | GI50 [9]: 7.4 µM | GI50 (Malme-3M): 19.4 µM | GI50 (M14): 3.7 µM | GI50 (SK-MEL-2): 3.7 µM | GI50 (SK-MEL-28): 6.1 µM | GI50 (SK-MEL-5): 3.1 µM | GI50 (UACC-257): 4.9 µM | GI50 (UACC-62): 3.8 µM | GI50 (IGROV-1): 4.8 µM | GI50 (OVCAR-3): 5 µM | GI50 (OVCAR-5): 37.3 µM | GI50 (OVCAR-8): 7.8 µM | GI50 [10]: 3.8 µM | GI50 (786-0): 6.1 µM | GI50 (A498): 9.3 µM | GI50 (CAKI-1): 4.5 µM | GI50 (TK-10): 17.5 µM | GI50 (UO-31): 4 µM | GI50 (PC-3): 8.3 µM | GI50 (DU-145): 10.1 µM | GI50 (MCF7): 3.9 µM | GI50 [12]: 7.6 µM | GI50 [13]: 11.6 µM | GI50 (T47D): 5.2 µM | GI50 (MDA-MB-468): 4.2 µM
